Measurements as given in ChEMBL document CHEMBL4513216, “Probing the Open Global Health Chemical Diversity Library for Multistage-Active Starting Points for Next-Generation Antimalarials” (ACS Infect Dis, 2020).

Test: Toxicity liver stage against HepG2, at 10uM
Assay type: cell-based
Parameters: test concentration 10 uM, cell line HepG2-A16-CD81EGFP
Settings: human, HepG2-A16-CD81EGFP cells; read-out: INHIBITION
Summary of the method: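 Uninfected HepG2-A16-CD81EGFP cells, 3 × 10^3 per well, 1536-well, plated on prespotted compound at 10 μM final, parasite-free screening media added to match infected plates; puromycin 10 μM positive, DMSO 0.5% negative; run in parallel with 48 h PbLuc assay at 37 °C, 5% CO2; viability by CellTiter-Glo luminescence, normalized to controls.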

COc1cccc(CN2CCN(c3noc(C(C)C)n3)CC2)c1F
cytotoxicity at 10 µM: 2.97%

O=C(NCc1ccccc1CO)Nc1ccc2c(c1)CCO2
cytotoxicity at 10 µM: 11.4%

CCc1nnc2n1CCN(CC(=O)Nc1cc(C(C)(C)C)nn1C)C2
cytotoxicity at 10 µM: -5.77%

CCN(C)S(=O)(=O)N1CCC(C(O)c2ccc(Cl)cc2)CC1 (configuration not stated)
cytotoxicity at 10 µM: 5.84%

CCN(CC)c1ccc2ccc(C(=O)N3CCCCO3)cn12
cytotoxicity at 10 µM: 5.33%

CCC[C@H]1CN(CCS(C)(=O)=O)C[C@@H]1NC(=O)Cn1cc(C)cn1
cytotoxicity at 10 µM: 2.72%

CC(C)c1cc(C(=O)N2CCc3ccccc3C2C(=O)O)nn1C (configuration not stated)
cytotoxicity at 10 µM: -2.53%

Cc1noc(C)c1-c1cncc(C2CCCN2Cc2c[nH]cn2)n1 (configuration not stated)
cytotoxicity at 10 µM: -12.4%

COc1ccccc1C(=O)N1CCC(O)(c2cccc(C)c2C)CC1
cytotoxicity at 10 µM: 12.1%

CN(C)C(=O)N1CCC(c2nc3ccc(-c4ccccc4)cn3n2)CC1
cytotoxicity at 10 µM: 5.9%

CCOCCC1(CNC(=O)c2ccncc2)CCC1
cytotoxicity at 10 µM: 4.11%

O=C(NCCNc1ncccn1)N1CC=C(c2ccccc2)CC1
cytotoxicity at 10 µM: 12.6%

Cc1ccc(CNC(CCO)C2CCCCC2)nc1 (configuration not stated)
cytotoxicity at 10 µM: -37.4%

CSCC[C@H](NC(=O)CCn1ccc2c(Br)cccc21)C(=O)O
cytotoxicity at 10 µM: 0.633%

CCN(C(=O)CN1CCCC1c1ccc(F)cc1)c1ccccc1C (configuration not stated)
cytotoxicity at 10 µM: 5.42%

CCCC(CNc1cc(C(C)C)nc2ccnn12)N(C)C (configuration not stated)
cytotoxicity at 10 µM: 5.6%

CN1CCCN(C(=O)c2cc(-c3cc[nH]n3)n3ccccc23)CC1
cytotoxicity at 10 µM: 11%

CCC(C)(C)c1cc(-c2c(C)nn(CCO)c2C)c(C#N)c(N)n1
cytotoxicity at 10 µM: 3.31%

O=C(c1ccc2[nH]ccc2c1)N1CC[C@@H]2CN(CC3CC3)CCO[C@@H]2C1
cytotoxicity at 10 µM: -108%

Cc1cc(C)nc(-n2nc(C)c3c2NC(=O)CSC3c2cnn(C)c2)n1 (configuration not stated)
cytotoxicity at 10 µM: -36.5%

CC1CCCCN1C(=O)c1cn(-c2ccc(C(F)(F)F)cn2)nn1 (configuration not stated)
cytotoxicity at 10 µM: -56.5%

Cc1csc(C2CCCN(C(=O)c3cc(Cl)c[nH]3)C2)n1 (configuration not stated)
cytotoxicity at 10 µM: -8.21%

Cc1cc2nc(C(C)C)cc(NCCc3ccncc3)n2n1
cytotoxicity at 10 µM: -1.18%

Cc1nc(CN2CCCC(Cn3cncn3)C2)no1 (configuration not stated)
cytotoxicity at 10 µM: 4.34%

C=C(C)CN(CC)C(=O)c1cc(F)ccc1N1CCN(C)CC1
cytotoxicity at 10 µM: -1.18%

CCCN(c1ccccc1C(=O)O)S(=O)(=O)c1cccc2cccnc12
cytotoxicity at 10 µM: -3.89%

Cc1cc(N2CCC(c3ncc[nH]3)CC2)cc(C)n1
cytotoxicity at 10 µM: -1.95%

CC(O)(CNc1ccc(Cl)c(C#N)n1)c1ccsc1 (configuration not stated)
cytotoxicity at 10 µM: 3.39%

Cc1cc(C(=O)N2CCCCC2c2nc3cc(F)ccc3[nH]2)no1 (configuration not stated)
cytotoxicity at 10 µM: 19.6%

COc1cc2cc3c(nc2cc1OC)OCCN(CC1CC1)C3
cytotoxicity at 10 µM: 5.37%

Cn1cc(CN2CCCC3(CCN(C(=O)c4ccoc4)C3)C2)cn1 (configuration not stated)
cytotoxicity at 10 µM: -71.9%

O=C(NCCNC1CCCCC1)c1cccs1
cytotoxicity at 10 µM: -12.7%

CCC(CC)C(O)CNC(=O)Nc1cccc(-c2nccn2C)c1 (configuration not stated)
cytotoxicity at 10 µM: -1.39%

COc1cc(C)c(CNC(C)c2csc(C)n2)cc1OC (configuration not stated)
cytotoxicity at 10 µM: 5.06%

CC(SCCS(C)(=O)=O)c1nc(Cc2ccc(F)cc2)no1 (configuration not stated)
cytotoxicity at 10 µM: 4.6%

COCCN1CCCC(c2ccnc3c(C(N)=O)cnn23)C1 (configuration not stated)
cytotoxicity at 10 µM: 2.05%

Cc1cnn(CC2CN(CC(=O)Nc3cccnc3)CCO2)c1 (configuration not stated)
cytotoxicity at 10 µM: 8.1%

C[C@@H]1CN(Cc2nc(Cc3ccccc3F)no2)C[C@H](C)O1
cytotoxicity at 10 µM: 6.74%

COc1ccc2[nH]cc(-c3ccnc(NC4CCCC4)n3)c2c1
cytotoxicity at 10 µM: -6.33%

CC(C)c1cccc(-n2cc(O)c(C(=O)O)n2)c1
cytotoxicity at 10 µM: -4.49%

CCC(C(=O)NCc1ccncc1)N(c1cccc(Cl)c1)S(C)(=O)=O (configuration not stated)
cytotoxicity at 10 µM: -4.31%

COc1cccc(OCC2CCCN(C(=O)c3cc(C)n[nH]3)C2)c1 (configuration not stated)
cytotoxicity at 10 µM: -3.42%

COc1ccc(-c2nccn2C[C@@H]2CCCN3CCCC[C@H]23)cc1
cytotoxicity at 10 µM: 4.71%

CN1CC(=O)N(c2cccnc2)CC12CCN(C(=O)C1CCCCC1)C2 (configuration not stated)
cytotoxicity at 10 µM: 1.55%

Cc1cccnc1N1CC2(CCN(Cc3cccnc3)C2)C1
cytotoxicity at 10 µM: -8.13%

CCC(O)CN1CCN(C(=O)c2sccc2OC)CC1 (configuration not stated)
cytotoxicity at 10 µM: -7.25%

COc1cccc(C(O)CN2CCN(C(=O)CCC(C)C)CC2)c1 (configuration not stated)
cytotoxicity at 10 µM: -46.9%

COCc1ncn2c1CN(C(=O)c1ccco1)CC2
cytotoxicity at 10 µM: 9.32%

CCc1cc(C(=O)N2CCC(C3CCN(c4ncccn4)CC3)C2)on1 (configuration not stated)
cytotoxicity at 10 µM: 2.25%

CC(C)Cc1noc(CN2CCOC(Cn3cncn3)C2)n1 (configuration not stated)
cytotoxicity at 10 µM: -2.58%

CC(=O)NC(C)C(=O)N(Cc1ccc(C)c(C)c1)C1CC1 (configuration not stated)
cytotoxicity at 10 µM: 8.77%

O=C1CN(C(=O)C2CCCCC2)CC(O)CN1Cc1ccco1 (configuration not stated)
cytotoxicity at 10 µM: -2.67%

O=C(CCc1ccc(Br)cc1)NCc1nnc[nH]1
cytotoxicity at 10 µM: 0.163%

Cc1nc(NCCc2ccc(Cl)cc2)cc(C(=O)N2CCCCC2)n1
cytotoxicity at 10 µM: -23%

COCc1ncn(Cc2nc(-c3ccc(OC)cc3F)oc2C)n1
cytotoxicity at 10 µM: -92.7%

Cc1nc(C(=O)N2CCOCC2)cc(N2CCC(C(N)=O)CC2)n1
cytotoxicity at 10 µM: 1.82%

CN1N=C(C(=O)N(Cc2ccco2)C2CCCC2)CCC1=O
cytotoxicity at 10 µM: -144%

COCc1ncc(CN2CC(Oc3c(C)cccc3C)C2)cn1
cytotoxicity at 10 µM: 5.12%

CSc1ccccc1CCC1CCS(=O)(=O)C1 (configuration not stated)
cytotoxicity at 10 µM: 3.75%

CCN(CC)Cc1nc(Cc2cccc(C(F)(F)F)c2)no1
cytotoxicity at 10 µM: 9.76%

Cn1ccnc1CN1CCCN(C(=O)c2ccc3c(c2)OCO3)CC1
cytotoxicity at 10 µM: -6.61%

O=C(NCCOc1ncc(Cl)cc1Cl)c1ccoc1
cytotoxicity at 10 µM: 0.191%

O=C(C1CC1)N1Cc2[nH]nc(COCc3cccnc3)c2C1
cytotoxicity at 10 µM: 0.997%

Nc1nc2c(c(N3CCCC3)n1)CCN(Cc1ccccn1)CC2
cytotoxicity at 10 µM: -35.3%

Cc1nc(CNC2CC(=O)N(CCc3cccc(Cl)c3)C2)c[nH]1 (configuration not stated)
cytotoxicity at 10 µM: -133%

O=C(c1cc2cc(F)ccc2[nH]1)N1CCC(Nc2ccc(F)cc2)CC1
cytotoxicity at 10 µM: -7.36%

CN(C)[C@@H]1CN(Cc2ccoc2)C[C@@H]2CCCO[C@@H]21
cytotoxicity at 10 µM: 1.93%

Cc1ccc2[nH]c(CN(C)c3cc(CCN)nc(C)n3)nc2c1
cytotoxicity at 10 µM: 0%

Cc1cc(CNc2ccc(CC(=O)N(C)c3ccccc3)cc2)no1
cytotoxicity at 10 µM: -13.9%

c1ccc(-c2nnn3c2COC(CNCC2CC2)C3)cc1 (configuration not stated)
cytotoxicity at 10 µM: -77.8%

CC(C)CN1CC(O)CN(S(=O)(=O)c2ccccc2)CC1=O (configuration not stated)
cytotoxicity at 10 µM: 1.74%

CN(C)C(=O)c1cccc(Nc2cnn(C)c2)c1
cytotoxicity at 10 µM: 5.42%

COc1cc(CCC(=O)N2CCC(c3cc4nccnc4[nH]3)CC2)on1
cytotoxicity at 10 µM: 3.67%

COc1cccc(CN2CCCCCC2c2cccs2)c1OC (configuration not stated)
cytotoxicity at 10 µM: 8.29%

O=C(NCCc1noc(C2CCCO2)n1)c1cn2ccsc2n1 (configuration not stated)
cytotoxicity at 10 µM: -4.4%

CCN(CC)C(=O)c1ccc(-n2ncc(C#N)c2N)cc1
cytotoxicity at 10 µM: 0.796%

CCc1nccn1C1CCCN(C(=O)c2ccc3c(c2)OCCO3)C1 (configuration not stated)
cytotoxicity at 10 µM: -11.8%

O=C(N1CCOCC1)[C@@]12CCO[C@@H]1CCN(Cc1ccncc1)C2
cytotoxicity at 10 µM: -1.2%

COC(=O)c1sccc1S(=O)(=O)N1CCC(Oc2cccnn2)CC1
cytotoxicity at 10 µM: -4.82%

COCC[C@]1(O)CCN(Cc2nc(C)c(C)s2)C[C@H]1C
cytotoxicity at 10 µM: 2.14%

CN1CCN2CCN(C(=O)c3cnn4cc(CCO)cnc34)CC2C1 (configuration not stated)
cytotoxicity at 10 µM: 7.04%

Cc1cc(C)n(C2CCCN(C(=O)c3cn4cccnc4n3)C2)n1 (configuration not stated)
cytotoxicity at 10 µM: -4.62%

CC(=O)c1sc2nc3c(c(C(F)(F)F)c2c1N)CN(C(C)=O)CC3
cytotoxicity at 10 µM: -26%

Cc1ccc(NC(=O)CN2CCCNC2=O)c(SC(F)(F)F)c1
cytotoxicity at 10 µM: -1.96%

COc1ccc(C2(NCc3c(C)nc4c(C)cccn34)CCCC2)cc1
cytotoxicity at 10 µM: 3.79%

Nc1nc2c(c(NCC(c3cccnc3)N3CCOCC3)n1)CCCC2 (configuration not stated)
cytotoxicity at 10 µM: -14.9%

C[C@H]1C[C@@H]2CCN(C(=O)c3cccn3C)C[C@H]2O1
cytotoxicity at 10 µM: 10.1%

CCCN(CCO)C(=O)C1CCC(=O)N(CCc2ccc(Cl)cc2)C1 (configuration not stated)
cytotoxicity at 10 µM: -12.5%

CC(C)=Cc1c(-c2ccccc2)ncn1CCS(C)(=O)=O
cytotoxicity at 10 µM: -3.15%

Cc1cccc(N2CCN(CC(=O)N3CCCC(N(C)C)CC3)CC2)c1 (configuration not stated)
cytotoxicity at 10 µM: -3.73%

CCO[C@H]1COC[C@@H]1NC(=O)CCc1nc(-c2ccccc2)no1
cytotoxicity at 10 µM: 15.8%

CN1CCN(Cc2cn3c(n2)CN(C(=O)N2CCOCC2)CC3)CC1
cytotoxicity at 10 µM: -18.3%

Cc1nnc(SCCCNc2cc(C3CC3)ncn2)s1
cytotoxicity at 10 µM: 19.8%

CCN(CC)CC(=O)NCCc1csc(N2CCCC2)n1
cytotoxicity at 10 µM: 8.55%

Cc1cc(-c2nccs2)nc(C2CCN(Cc3cccs3)CC2)n1
cytotoxicity at 10 µM: 6.81%

O=C([C@H]1CCCO1)N1CCC2(CCCN(CCOc3ccccc3)C2)C1 (some centres not stated)
cytotoxicity at 10 µM: -3.25%

CC(C)CN1CCC(C(=O)NCCNC(=O)c2ccoc2)CC1
cytotoxicity at 10 µM: 0.335%

Cn1ccnc1C(=O)N1CCC2(CCN2c2ncccn2)C1 (configuration not stated)
cytotoxicity at 10 µM: -0.736%

OC(COCc1cccs1)Cn1cc(Cl)cn1 (configuration not stated)
cytotoxicity at 10 µM: -0.574%

Cc1noc(C)c1CN1CCn2cc(CNc3ccccn3)nc2C1
cytotoxicity at 10 µM: -1.38%

O=C(Nc1nc[nH]n1)c1cc(-c2ccc(F)cc2)n[nH]1
cytotoxicity at 10 µM: -5.4%

CN1C(=O)C2(CCN(S(=O)(=O)C3CC3)CC2)c2ccccc21
cytotoxicity at 10 µM: -5.27%

CN(Cc1ccccc1)c1ncccc1CNC(=O)c1ccnn1C
cytotoxicity at 10 µM: -1.37%

CCCn1nc2c(cc1=O)CN(Cc1nc(-c3ccco3)no1)CC2
cytotoxicity at 10 µM: -7.69%

Cc1ccc(-c2nc(CCNC(=O)NC3CCN(C)CC3)co2)cc1
cytotoxicity at 10 µM: -6.71%

COc1ccc(C(=O)Nc2cccc(SC)c2)c(OC)n1
cytotoxicity at 10 µM: 13.2%

CCn1ccc(NC(=O)CCn2nc(C)c3ccccc32)n1
cytotoxicity at 10 µM: 4.51%

c1cc(CNCc2ccnc(N3CCOCC3)c2)c2c(c1)OCCCO2
cytotoxicity at 10 µM: 7.82%

O=C(NCCNc1cnccn1)N1CCc2ccccc2C1
cytotoxicity at 10 µM: -2.73%

CN1CCc2c(CNC(=O)c3nccn3C)cncc2C1
cytotoxicity at 10 µM: -95.7%

CC(NC(=O)CCCOc1ccccc1)c1nnc2n1CCCCC2 (configuration not stated)
cytotoxicity at 10 µM: -9.51%

NC(=O)C1CCN(C(=O)c2cccc(OCc3cscn3)c2)CC1
cytotoxicity at 10 µM: -15.5%
